The target in one assay is Phosphodiesterase 6. The assay is described as follows: Inhibitory activity against Phosphodiesterase 6 isolated from bovine retina. Format: protein assay.
A further assay deals with Phosphodiesterase 1 (Homo sapiens, UniProt P54750+Q01064+Q14123). Put plainly: Inhibitory activity against phosphodiesterase-1 (PDE1) isolated from canine lung. Format: protein assay, Canis lupus familiaris. Particulars: target entry is the homologue from another species. An outline of the steps:
(§1)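 Enzyme IC50 taken from a logarithmic concentration–inhibition curve of at least four points; each value is the mean of at least two duplicate experiments.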

The target in assay [1] is cGMP-specific 3',5'-cyclic phosphodiesterase (Canis lupus familiaris, UniProt O77746). Put plainly: Inhibitory activity against phosphodiesterase 5 (PDE5) isolated from canine lung. An outline of the steps: as §1
Assay [2] has as its target T1, cGMP-dependent 3',5'-cyclic phosphodiesterase (Bos taurus, UniProt P14099).
T1 sequence (P14099 whole entry): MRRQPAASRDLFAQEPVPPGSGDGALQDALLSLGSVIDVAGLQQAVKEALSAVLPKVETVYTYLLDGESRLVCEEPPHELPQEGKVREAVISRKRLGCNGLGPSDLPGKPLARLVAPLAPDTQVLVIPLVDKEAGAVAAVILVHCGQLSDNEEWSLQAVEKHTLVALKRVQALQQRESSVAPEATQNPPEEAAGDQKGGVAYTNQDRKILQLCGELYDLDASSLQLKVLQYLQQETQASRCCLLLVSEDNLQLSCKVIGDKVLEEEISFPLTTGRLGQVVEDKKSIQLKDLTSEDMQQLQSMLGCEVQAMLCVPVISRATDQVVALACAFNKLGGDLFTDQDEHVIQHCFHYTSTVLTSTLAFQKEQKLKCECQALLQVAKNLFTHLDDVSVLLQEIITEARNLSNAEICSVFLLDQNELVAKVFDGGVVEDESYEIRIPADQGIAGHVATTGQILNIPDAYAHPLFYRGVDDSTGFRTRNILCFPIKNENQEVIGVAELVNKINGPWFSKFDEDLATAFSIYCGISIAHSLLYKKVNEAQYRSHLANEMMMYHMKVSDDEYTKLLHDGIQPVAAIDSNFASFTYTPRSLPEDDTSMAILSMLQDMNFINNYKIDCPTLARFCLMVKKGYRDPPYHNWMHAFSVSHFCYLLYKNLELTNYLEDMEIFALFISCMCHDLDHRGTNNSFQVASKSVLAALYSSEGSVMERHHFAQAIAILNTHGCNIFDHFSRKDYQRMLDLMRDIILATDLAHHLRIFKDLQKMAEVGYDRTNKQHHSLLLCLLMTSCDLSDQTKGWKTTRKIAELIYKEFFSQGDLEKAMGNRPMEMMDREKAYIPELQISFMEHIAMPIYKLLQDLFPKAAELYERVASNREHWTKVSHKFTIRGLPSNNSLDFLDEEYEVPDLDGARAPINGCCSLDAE
Put plainly: Inhibitory activity against phosphodiesterase-2 (PDE2) isolated from bovine adrenal gland. The class given is tissue-based. An outline of the steps:
as §1

For a further assay, the target named is Phosphodiesterase 4 (Homo sapiens, UniProt P27815+Q08499+Q07343+Q08493). The assay is described as follows: Inhibitory activity against phosphodiesterase 4 (PDE4) isolated from canine lung. Format: protein assay, Canis lupus familiaris. The settings on record: target entry is the homologue from another species. An outline of the steps: as §1
In a further assay the target is Phosphodiesterase 3 (Homo sapiens, UniProt Q14432+Q13370). Put plainly: Inhibitory activity against phosphodiesterase-3 (PDE3) isolated from canine heart. The class given is protein assay, Canis lupus familiaris. The settings on record: target entry is the homologue from another species. An outline of the steps: as §1
The next assay is filed under the species Oryctolagus cuniculus. Put plainly: Relaxant effect on rabbit corpus cavernosum. The class given is functional.

Broadly, the IC50 is the concentration at which inhibition is half-maximal. Low values mean inhibition by little substance, high ones a need for much substance. Broadly, the EC30 is the point of the concentration-response curve where the effect stands at 30%. A lower EC30 goes with an effect from little substance.

With `COC(=O)c1c(-c2cc(OC)c(OC)c(OC)c2)c2ccc(NCc3ccccn3)nc2c(=O)n1Cc1ccnc(C)c1.Cl`, the figures for the IC50 (against Phosphodiesterase 6; against Phosphodiesterase 1; in assay [1]) were 22 nM, 41000 nM and 1.8 nM, respectively.
In assay [2], `CCCc1nn(C)c2c(=O)[nH]c(-c3cc(S(=O)(=O)N4CCN(C)CC4)ccc3OCC)nc12` gave an IC50 of 43000 nM.
As to `COC(=O)c1c(-c2cc(OC)c(OC)c(OC)c2)c2ccc(OCc3ccccn3)nc2c(=O)n1Cc1cccnc1.Cl`, the figures for the IC50 (against Phosphodiesterase 6; against Phosphodiesterase 1; in assay [1]) were 38 nM, 12000 nM and 2.3 nM, respectively.
Turning to `COC(=O)c1c(-c2cc(OC)c(OC)c(OC)c2)c2ccc(OCCc3ccccn3)nc2c(=O)n1Cc1ccnc(C)c1`, in assay [1], the IC50 was determined as 1.2 nM.
For `COC(=O)c1c(-c2cc(OC)c(OC)c(OC)c2)c2ccc(OCc3ccccn3)nc2c(=O)n1Cc1ccccn1.Cl`, the IC50 came to 230 nM at Phosphodiesterase 6, 20000 nM against Phosphodiesterase 1 and 11 nM in assay [1].
For the compound `COC(=O)c1c(-c2cc(OC)c(OC)c(OC)c2)c2ccnc(OCCc3ccccn3)c2c(=O)n1Cc1ccnc(C)c1.Cl`, the IC50 against Phosphodiesterase 6 is 72 nM; in assay [2], over 100000 nM; on Phosphodiesterase 4 it was 50000 nM; on Phosphodiesterase 1, 20000 nM; in assay [1], 0.52 nM; against Phosphodiesterase 3, over 100000 nM. Besides, it took 22 nM to reach the 30% level in the assay listed under Oryctolagus cuniculus (EC30).
Take `COC(=O)c1c(-c2cc(OC)c(OC)c(OC)c2)c2ccc(OCc3ccccn3)nc2c(=O)n1Cc1ccnc(C)c1.Cl`: the IC50 against Phosphodiesterase 6 is 8.6 nM; in assay [2], 40000 nM; at Phosphodiesterase 4 it was 30000 nM; against Phosphodiesterase 1, 33000 nM; in assay [1] it was 0.22 nM; at Phosphodiesterase 3, over 100000 nM. Also, it took 53 nM to reach the 30% level in the assay filed under Oryctolagus cuniculus (EC30).
Consider `COC(=O)c1c(-c2cc(OC)c(OC)c(OC)c2)c2ccnc(OCc3ncccn3)c2c(=O)n1Cc1ccnc(C)c1.Cl`, for which the IC50 is 56 nM against Phosphodiesterase 6; over 100000 nM in assay [2]; 67000 nM at Phosphodiesterase 4; over 100000 nM at Phosphodiesterase 1; 0.23 nM in assay [1]; over 100000 nM against Phosphodiesterase 3. The same compound showed an EC30 in the assay listed under Oryctolagus cuniculus of 5 nM.
For the compound `COC(=O)c1c(-c2cc(OC)c(OC)c(OC)c2)c2ccc(OCc3cnccn3)nc2c(=O)n1Cc1ccnc(C)c1.Cl`, the figures for the IC50 (on Phosphodiesterase 6; against Phosphodiesterase 1; in assay [1]) were 7.7 nM, 22000 nM and 0.29 nM, respectively.
Turning to `COC(=O)c1c(-c2cc(OC)c(OC)c(OC)c2)c2ccnc(NCCO)c2c(=O)n1Cc1ccnc(C)c1.Cl`, the IC50 at Phosphodiesterase 6 came to 280 nM; in assay [2], 78000 nM; at Phosphodiesterase 4 it was 450 nM; on Phosphodiesterase 1, 19000 nM; in assay [1], 2.6 nM; against Phosphodiesterase 3, 5300 nM. The compound also returned an EC30 in the assay filed under Oryctolagus cuniculus of 14 nM.
In the case of `COC(=O)c1c(-c2cc(OC)c(OC)c(OC)c2)c2ccc(OCc3ccccn3)nc2c(=O)n1Cc1ccncc1.Cl`, the IC50 turned out to be 11 nM against Phosphodiesterase 6, 45000 nM against Phosphodiesterase 1 and 0.38 nM in assay [1].
As to `COC(=O)c1c(-c2cc(OC)c(OC)c(OC)c2)c2ccc(OCc3ncccn3)nc2c(=O)n1Cc1ccnc(C)c1.Cl`, the IC50 at Phosphodiesterase 6 is 42 nM; in assay [2] it was 25000 nM; against Phosphodiesterase 4, 19000 nM; on Phosphodiesterase 1, over 100000 nM; in assay [1], 1.9 nM; at Phosphodiesterase 3, over 100000 nM. This compound came in with an EC30 in the assay listed under Oryctolagus cuniculus of 37 nM.
In the case of `COC(=O)c1c(-c2cc(OC)c(OC)c(OC)c2)c2ccc(OCc3ccccn3)nc2c(=O)n1-c1ccc(N)cc1.Cl`, the figures for the IC50 (against Phosphodiesterase 6; against Phosphodiesterase 1; in assay [1]) were 22 nM, 40000 nM and 0.51 nM, respectively.
Turning to `COC(=O)c1c(-c2cc(OC)c(OC)c(OC)c2)c2ccnc(OCc3ccccn3)c2c(=O)n1Cc1ccnc(C)c1`, the IC50 on Phosphodiesterase 6 was determined as 4.4 nM; against Phosphodiesterase 1, 25000 nM; in assay [1], 0.31 nM.
Turning to `COC(=O)c1c(-c2cc(OC)c(OC)c(OC)c2)c2ccnc(N3CCN(C)CC3)c2c(=O)n1Cc1ccnc(C)c1`, the IC50 against Phosphodiesterase 6 was 1400 nM; against Phosphodiesterase 1, over 100000 nM; in assay [1], 94 nM.
As to `COC(=O)c1c(-c2cc(OC)c(OC)c(OC)c2)c2ccc(OCc3ccccn3)cc2c(=O)n1-c1ccc(N)cc1.O=S(=O)(O)O`, the figures for the IC50 (on Phosphodiesterase 6; in assay [2]; on Phosphodiesterase 1) were 28 nM, 9700 nM and 3000 nM, respectively. In the assay filed under Oryctolagus cuniculus, this compound registered an EC30 of 7.9 nM.
